Drawing on ChEMBL document CHEMBL3632518, “Synthesis and anti-HCV determinant motif identification in pyranone carboxamide scaffold” (Bioorg Med Chem Lett, 2015), this text covers EC50 and CC50 for 45 molecules.

As a reminder, the EC50 is the concentration needed to bring the measured effect to its halfway point. A lower EC50 goes with higher potency in that assay. Broadly, the CC50 is the concentration giving 50% cytotoxicity. Lower therefore signals harm at low concentration.

One series has as its system Hepatitis C virus. The series is described as follows: Antiviral activity against HCV genotype 1b infected in human HuH7 cells after 3 days by luciferase reporter gene assay. In kind it is functional, organism-based, Hepacivirus hominis. The settings on record: Huh-7, 72 h. The method in brief:
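Huh-7 cells carrying self-replicating subgenomic genotype 1b HCV replicon with luciferase reporter (LucNeo#2), kept in DMEM high glucose plus 10% heat-inactivated FBS and 1 mg/ml G418. Seeded at 5×10^3 cells/well without G418 with various compound concentrations (DMSO stocks, 20 mM or higher); 37°C, 3 days. Cells PBS-washed, lysed, luciferase read by luminometer. EC50 from inhibition of luciferase activity.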
In general terms: Reporter assays use an easily measured gene product as a stand-in for the process of interest.

A short description of series [1]: Cytotoxicity against human HuH7 cells after 3 days by tetrazolium dye method. In kind it is cell-based, Huh-7. The essentials:
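LucNeo#2 replicon-bearing Huh-7 cells, 5×10^3 cells/well, grown without G418 with various compound concentrations at 37°C for 3 days. Viable cell number measured by water-soluble tetrazolium dye (Tetracolor One) method. CC50 taken as concentration reducing viable cell number by 50%.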

For the molecule `O=C(NCCO)c1c(N2CCCCC2)cc(-c2ccc(F)cc2)oc1=O`, in the series on Hepatitis C virus, the EC50 is over 100 µM. In series [1], this molecule yielded a CC50 at 72 h of over 100 µM.

Molecule `COc1ccccc1NC(=O)c1c(NO)cc(-c2ccccc2)oc1=O` yielded an EC50 with Hepatitis C virus of 0.35 µM. In series [1], the CC50 at 72 h was over 20 µM.

The molecule `COc1cccc(NC(=O)c2c(NO)cc(-c3ccccc3)oc2=O)c1` yielded an EC50 with Hepatitis C virus of 0.63 µM. The same molecule gave a CC50 at 72 h in series [1] of over 20 µM.

As for `CCOc1ccccc1NC(=O)c1c(NO)cc(-c2ccccc2)oc1=O`, the EC50 in the series on Hepatitis C virus stood at 1.1 µM. This molecule registered a CC50 at 72 h in series [1] of over 20 µM.

For the molecule `O=C(Nc1cccc(C(F)(F)F)c1)c1c(NO)cc(-c2ccccc2)oc1=O`, in the series with Hepatitis C virus, the midpoint of the response, the EC50, lay at 1.2 µM. For the same molecule, in series [1], half-maximal cytotoxicity (CC50 at 72 h) was put at 19 µM.

As to `Nc1ccccc1NC(=O)c1c(NO)cc(-c2ccccc2)oc1=O`, a half-maximal response with Hepatitis C virus (EC50) required 0.48 µM. This molecule also registered a CC50 at 72 h in series [1] of over 20 µM.

As to `O=C(Nc1ccccc1O)c1c(NO)cc(-c2ccccc2)oc1=O`, the EC50 in the series on Hepatitis C virus was found to be 1.7 µM. This molecule also yielded a half-maximal cytotoxic concentration (CC50) at 72 h in series [1] of 14 µM.

`O=C(Nc1cc([N+](=O)[O-])ccc1O)c1c(NO)cc(-c2ccccc2)oc1=O` came in with an EC50 in the series on Hepatitis C virus of 3.5 µM. In addition, the 50% cytotoxic concentration (CC50) at 72 h in series [1] is over 20 µM.

In turn, `O=C(NC1CCCCC1)c1c(NO)cc(-c2ccccc2)oc1=O` registered an EC50 with Hepatitis C virus of 2.3 µM. The molecule also showed a CC50 at 72 h in series [1] of 10.5 µM.

In the case of `O=C(NC1CC1)c1c(NO)cc(-c2ccc(F)cc2)oc1=O`, the EC50 in the series on Hepatitis C virus stood at 3.3 µM. The molecule also returned a CC50 at 72 h in series [1] of over 20 µM.

`O=C(NC1CCCCC1)c1c(NO)cc(-c2ccc(F)cc2)oc1=O` yielded an EC50 with Hepatitis C virus of 3.2 µM. For the same molecule, the CC50 at 72 h in series [1] came to 11.4 µM.

In the series with Hepatitis C virus, `O=C(NC1CC1)c1c(NO)cc(-c2ccc(Cl)cc2)oc1=O` returned an EC50 of 2.9 µM. The molecule further returned a CC50 at 72 h in series [1] of 12.8 µM.

As for `O=C(NC1CCCCC1)c1c(NO)cc(-c2ccc(Cl)cc2)oc1=O`, a half-maximal response with Hepatitis C virus (EC50) required 2.2 µM. For the same molecule, the midpoint of cytotoxicity in series [1], the CC50 at 72 h, lay at 8.8 µM.

Take `Cc1ccc(-c2cc(NO)c(C(=O)NC3CCCCC3)c(=O)o2)cc1`: the EC50 in the series on Hepatitis C virus came to 5 µM. Further, the CC50 at 72 h in series [1] stood at 10.1 µM.

`COc1ccc(-c2cc(NO)c(C(=O)NC3CCCCC3)c(=O)o2)cc1` registered an EC50 with Hepatitis C virus of 4.1 µM. The same molecule gave a CC50 at 72 h in series [1] of 13.9 µM.

For `O=C(Nc1ccccc1)c1c(NO)cc(-c2cccs2)oc1=O`, the midpoint of the response with Hepatitis C virus, the EC50, lay at 1.3 µM. Further, the CC50 at 72 h in series [1] is over 20 µM.

With `O=C(Nc1ccc(F)cc1)c1c(NO)cc(-c2cccs2)oc1=O`, the EC50 with Hepatitis C virus is 0.65 µM. The molecule further had a CC50 at 72 h in series [1] of over 20 µM.

Molecule `O=C(Nc1ccc(Cl)cc1)c1c(NO)cc(-c2cccs2)oc1=O` came in with an EC50 in the series with Hepatitis C virus of 3.8 µM. Further, the CC50 at 72 h in series [1] was over 20 µM.

On to `O=C(Nc1ccc(Br)cc1)c1c(NO)cc(-c2cccs2)oc1=O`, for which it took 6 µM to reach a half-maximal effect in the series with Hepatitis C virus (EC50). In addition, in series [1], the CC50 at 72 h was over 20 µM.

Consider `Cc1ccccc1NC(=O)c1c(NO)cc(-c2cccs2)oc1=O`, for which the EC50 in the series on Hepatitis C virus turned out to be 0.59 µM. Moreover, in series [1], the 50% cytotoxic concentration (CC50) at 72 h was over 20 µM.

For the molecule `Cc1cccc(NC(=O)c2c(NO)cc(-c3cccs3)oc2=O)c1`, the EC50 in the series with Hepatitis C virus was 0.47 µM. Moreover, the CC50 at 72 h in series [1] was over 20 µM.

`Cc1ccc(NC(=O)c2c(NO)cc(-c3cccs3)oc2=O)cc1` yielded an EC50 in the series on Hepatitis C virus of 0.39 µM. This molecule also gave a CC50 at 72 h in series [1] of over 20 µM.

Regarding `COc1ccc(NC(=O)c2c(NO)cc(-c3cccs3)oc2=O)cc1`, the 50% effective concentration (EC50) with Hepatitis C virus was determined as 0.2 µM. This molecule yielded a CC50 at 72 h in series [1] of over 20 µM.

The molecule `O=C(Nc1cccc(C(F)(F)F)c1)c1c(NO)cc(-c2cccs2)oc1=O` displayed an EC50 in the series with Hepatitis C virus of 1.8 µM. Also, the CC50 at 72 h in series [1] stood at 11 µM.

In the series on Hepatitis C virus, `Nc1ccccc1NC(=O)c1c(NO)cc(-c2cccs2)oc1=O` came in with an EC50 of 0.25 µM. The molecule further gave a half-maximal cytotoxic concentration (CC50) at 72 h in series [1] of over 20 µM.

As for `CCOc1ccccc1NC(=O)c1c(NCCO)cc(-c2ccccc2)oc1=O`, the EC50 with Hepatitis C virus was over 20 µM. The molecule also showed a CC50 at 72 h in series [1] of over 20 µM.

In turn, `O=C(Nc1ccccc1O)c1c(NCCO)cc(-c2ccccc2)oc1=O` gave an EC50 with Hepatitis C virus of over 20 µM. For the same molecule, the CC50 at 72 h in series [1] is over 20 µM.

The molecule `O=C(Nc1ccccc1)c1c(NCCO)cc(-c2cccc(Br)c2)oc1=O` returned an EC50 in the series with Hepatitis C virus of over 20 µM. This molecule came in with a CC50 at 72 h in series [1] of over 20 µM.

Consider `O=C(Nc1ccc(F)cc1)c1c(NCCO)cc(-c2cccc(Br)c2)oc1=O`, for which the EC50 in the series with Hepatitis C virus came to 5.5 µM. The same molecule registered a CC50 at 72 h in series [1] of over 20 µM.

In turn, `O=C(Nc1ccc(Cl)cc1)c1c(NCCO)cc(-c2cccc(Br)c2)oc1=O` registered an EC50 with Hepatitis C virus of 7.1 µM. Besides, the CC50 at 72 h in series [1] was 17 µM.

`O=C(Nc1ccc(Br)cc1)c1c(NCCO)cc(-c2cccc(Br)c2)oc1=O` yielded an EC50 with Hepatitis C virus of 13 µM. Also, in series [1], the CC50 at 72 h is over 20 µM.

Regarding `COc1ccccc1NC(=O)c1c(NCCO)cc(-c2cccc(Br)c2)oc1=O`, the EC50 in the series with Hepatitis C virus worked out at 6 µM. Besides, the CC50 at 72 h in series [1] is over 20 µM.

Consider `CCOc1ccccc1NC(=O)c1c(NCCO)cc(-c2cccc(Br)c2)oc1=O`, for which, in the series on Hepatitis C virus, the EC50 was over 20 µM. In series [1], the CC50 at 72 h was over 20 µM.

In turn, `O=C(Nc1ccc(Cl)cc1)c1c(NCCO)cc(-c2ccc(Br)cc2)oc1=O` came in with an EC50 in the series with Hepatitis C virus of 10 µM. This molecule also registered a CC50 at 72 h in series [1] of over 20 µM.

Turning to `O=C(Nc1ccc(Br)cc1)c1c(NCCO)cc(-c2ccc(Br)cc2)oc1=O`, in the series with Hepatitis C virus, the EC50 was found to be 14.4 µM. Further, in series [1], the CC50 at 72 h was over 20 µM.

`COc1ccccc1NC(=O)c1c(NCCO)cc(-c2ccc(Br)cc2)oc1=O`: the EC50 in the series on Hepatitis C virus was over 20 µM. Moreover, the CC50 at 72 h in series [1] is over 20 µM.

In turn, `COc1cccc(NC(=O)c2c(NCCO)cc(-c3ccc(Br)cc3)oc2=O)c1` showed an EC50 in the series with Hepatitis C virus of over 20 µM. Moreover, the CC50 at 72 h in series [1] was over 20 µM.

For `COc1ccc(NC(=O)c2c(NCCO)cc(-c3ccc(Br)cc3)oc2=O)cc1`, the EC50 with Hepatitis C virus was found to be 14 µM. In addition, in series [1], the CC50 at 72 h is over 20 µM.

Turning to `CCOc1ccccc1NC(=O)c1c(NCCO)cc(-c2ccc(Br)cc2)oc1=O`, the EC50 in the series on Hepatitis C virus was over 20 µM. In addition, the CC50 at 72 h in series [1] was over 20 µM.

In the series on Hepatitis C virus, `O=C(NCCBr)c1c(NCCO)cc(-c2cccs2)oc1=O` registered an EC50 of 15 µM. The CC50 at 72 h in series [1] was over 20 µM.

With `COc1ccccc1NC(=O)c1c(NCCO)cc(-c2cccs2)oc1=O`, in the series on Hepatitis C virus, the concentration giving a half-maximal response (EC50) was over 20 µM. The molecule also yielded a CC50 at 72 h in series [1] of over 20 µM.

`COc1cccc(NC(=O)c2c(NCCO)cc(-c3cccs3)oc2=O)c1` showed a half-maximal effective concentration (EC50) with Hepatitis C virus of over 20 µM. The CC50 at 72 h in series [1] is over 20 µM.

`CCOc1ccccc1NC(=O)c1c(NCCO)cc(-c2cccs2)oc1=O` registered a half-maximal effective concentration (EC50) with Hepatitis C virus of 5.1 µM. Moreover, it took 10 µM to reach half-maximal cytotoxicity in series [1] (CC50 at 72 h).

For the molecule `CONc1cc(-c2ccc(C)cc2)oc(=O)c1C(=O)NCCCO`, in the series with Hepatitis C virus, the EC50 was over 100 µM. Besides, the CC50 at 72 h in series [1] is over 100 µM.

In the series with Hepatitis C virus, `CCC[C@H](NC(=O)[C@@H]1[C@H]2CCC[C@H]2CN1C(=O)[C@@H](NC(=O)[C@@H](NC(=O)c1cnccn1)C1CCCCC1)C(C)(C)C)C(=O)C(=O)NC1CC1` [TELAPREVIR] showed an EC50 of 0.36 µM. In series [1], this molecule displayed a cytotoxic concentration (CC50) at 72 h of over 20 µM.
